Data published in article PMC7471454 (Acta Pharmacologica Sinica, 2019).
“Also recorded” adds a separate entry of the source.

Key:
hNav1.7 channels = hNav1.7 channels (Homo sapiens, UniProt Q15858); assay: cell-based; conditions: for inhibitory activity against Nav1.7 (in words): HEK293 cells stably expressing hNav1.7; for Nav1.7/Nav1.5 selectivity (in words): Nav1.7 versus Nav1.5; for activity toward Nav1.7 relative to 10h: higher than that of 10h
[1] = test system: neuronal excitability of small-diameter DRG neurons; assay: Firing frequency of DRG neurons; assay type: cell-based, mouse; conditions: 500 ms current injection, 10 and 100 nmol/L
[2] = test system: acetic acid-induced writhing in ICR mice; assay: Acetic acid-induced writhing test; assay type: in vivo, mouse; conditions: i.p. 30 min before 1.5% acetic acid, writhes counted for 30 min
Method in brief: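 Male ICR mice (22–28 g) received test compound i.p. in 5% DMSO/95% (0.5% carboxymethyl cellulose sodium) at 0.2 mL/10 g, 30 min before i.p. 1.5% acetic acid (10 mL/kg). Writhes, defined as abdominal contraction with body elongation and hind-limb extension, were counted over 30 min under blinded assessment. Indomethacin 30 mg/kg p.o. was given 60 min prior as reference. n = 6–12; one-way ANOVA.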

hNav1.5 channels = hNav1.5 channels (Homo sapiens, UniProt Q14524); assay: Whole-cell voltage-clamp on human Nav1.5 channels stably expressed in CHL cells; assay type: cell-based
Method in brief: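 CHL cells stably expressing hNav1.5 were selected in G418 (500 µg/mL), plated on poly-L-lysine coverslips and used within 24 h. Whole-cell voltage clamp at room temperature, with CsF pipette and NaCl bath (pH 7.3); DMSO ≤0.5% final. After 5 min at −80 mV: hold −40 mV, 20 ms prepulse to −150 mV, 10 ms pulse to 0 mV at 1 Hz. Peak IDrug/IControl was fitted to a 3-parameter Hill equation for IC50.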

[3] = test system: native sodium currents in mouse DRG neurons; assay: Native sodium currents in isolated DRG neurons; assay type: cell-based; conditions: for reduction of sodium current amplitude: mouse DRG neurons

Chain of hNav1.5 channels (Q14524 whole entry): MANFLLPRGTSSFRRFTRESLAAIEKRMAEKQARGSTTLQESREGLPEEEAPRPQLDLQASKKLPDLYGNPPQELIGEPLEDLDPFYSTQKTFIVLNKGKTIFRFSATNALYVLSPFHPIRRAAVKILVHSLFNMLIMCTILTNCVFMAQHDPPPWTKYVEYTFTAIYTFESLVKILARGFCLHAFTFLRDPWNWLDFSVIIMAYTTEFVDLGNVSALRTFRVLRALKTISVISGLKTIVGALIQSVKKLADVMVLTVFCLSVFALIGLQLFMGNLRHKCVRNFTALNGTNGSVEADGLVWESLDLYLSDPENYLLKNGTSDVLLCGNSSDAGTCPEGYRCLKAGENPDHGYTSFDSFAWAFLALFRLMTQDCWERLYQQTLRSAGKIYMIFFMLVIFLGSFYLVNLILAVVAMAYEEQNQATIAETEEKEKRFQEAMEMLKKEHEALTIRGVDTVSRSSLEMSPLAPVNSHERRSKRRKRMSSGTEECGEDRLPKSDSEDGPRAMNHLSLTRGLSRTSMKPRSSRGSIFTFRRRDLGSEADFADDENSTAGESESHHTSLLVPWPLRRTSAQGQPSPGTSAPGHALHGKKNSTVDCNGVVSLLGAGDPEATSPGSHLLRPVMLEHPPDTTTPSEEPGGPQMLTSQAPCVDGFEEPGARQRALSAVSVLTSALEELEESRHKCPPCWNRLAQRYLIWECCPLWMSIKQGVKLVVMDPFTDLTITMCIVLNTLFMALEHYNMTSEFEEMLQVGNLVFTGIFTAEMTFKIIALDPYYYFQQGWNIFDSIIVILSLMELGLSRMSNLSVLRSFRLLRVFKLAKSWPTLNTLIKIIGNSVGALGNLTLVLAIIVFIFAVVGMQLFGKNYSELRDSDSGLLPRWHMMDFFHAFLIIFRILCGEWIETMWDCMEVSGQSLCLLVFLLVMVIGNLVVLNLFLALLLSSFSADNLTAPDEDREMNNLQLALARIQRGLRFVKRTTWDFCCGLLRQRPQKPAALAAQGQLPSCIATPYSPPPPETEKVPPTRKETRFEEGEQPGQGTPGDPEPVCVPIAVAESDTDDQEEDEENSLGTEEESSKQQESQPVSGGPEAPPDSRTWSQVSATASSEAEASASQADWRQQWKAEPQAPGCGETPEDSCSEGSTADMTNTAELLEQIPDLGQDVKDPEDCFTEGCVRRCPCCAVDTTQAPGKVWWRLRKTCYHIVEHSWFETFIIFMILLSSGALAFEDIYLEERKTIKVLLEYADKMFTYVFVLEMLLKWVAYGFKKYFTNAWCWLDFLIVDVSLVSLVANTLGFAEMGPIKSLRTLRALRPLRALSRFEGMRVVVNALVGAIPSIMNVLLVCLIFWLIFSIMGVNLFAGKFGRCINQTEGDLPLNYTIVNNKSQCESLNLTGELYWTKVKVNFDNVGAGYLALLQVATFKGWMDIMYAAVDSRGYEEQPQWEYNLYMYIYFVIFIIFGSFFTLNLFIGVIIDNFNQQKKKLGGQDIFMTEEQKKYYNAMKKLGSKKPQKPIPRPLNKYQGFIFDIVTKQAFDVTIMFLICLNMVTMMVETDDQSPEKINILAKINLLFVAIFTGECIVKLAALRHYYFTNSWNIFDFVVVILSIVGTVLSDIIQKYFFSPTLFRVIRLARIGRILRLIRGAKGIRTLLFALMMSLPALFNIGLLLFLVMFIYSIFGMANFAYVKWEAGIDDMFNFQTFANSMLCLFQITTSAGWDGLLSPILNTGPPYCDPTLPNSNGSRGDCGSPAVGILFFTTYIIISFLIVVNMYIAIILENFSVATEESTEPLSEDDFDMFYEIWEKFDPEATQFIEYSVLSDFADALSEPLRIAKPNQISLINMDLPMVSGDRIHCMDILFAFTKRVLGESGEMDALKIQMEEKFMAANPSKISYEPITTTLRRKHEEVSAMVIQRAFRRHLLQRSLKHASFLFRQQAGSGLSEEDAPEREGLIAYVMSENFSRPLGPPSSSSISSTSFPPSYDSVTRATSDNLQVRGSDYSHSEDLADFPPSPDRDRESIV

inhibitory activity against Nav1.7 (in words) (hNav1.7 channels)	IC50 (hNav1.7 channels) [µM]	Compound	also measured
maintained the activity of 10a	–	C#CCN(C)CC(CCC12CCC(c3ccccc31)c1ccccc12)Oc1ccc(S(=O)(=O)Nc2ncns2)cc1C#N (centres unmarked) [10e, 3-cyano-4-((4-(9,10-dihydro-9,10-ethanoanthracen-9-yl)-1-(methyl(prop-2-yn-1-yl)amino)butan-2-yl)oxy)-N-(1,2,4-thiadiazol-5-yl)benzenesulfonamide]	–
weak	–	CN(CCc1ccccc1)CC(CCC12CCC(c3ccccc31)c1ccccc12)Oc1ccc(S(=O)(=O)Nc2ncns2)cc1C#N (centres unmarked) [10f, 3-cyano-4-((4-(9,10-dihydro-9,10-ethanoanthracen-9-yl)-1-(methyl(phenethyl)amino)butan-2-yl)oxy)-N-(1,2,4-thiadiazol-5-yl)benzenesulfonamide]	–
weak	–	C=CCN(C)CC(CCC12CCC(c3ccccc31)c1ccccc12)Oc1ccc(S(=O)(=O)Nc2ncns2)cc1C#N (centres unmarked) [10d, 4-((1-(allyl(methyl)amino)-4-(9,10-dihydro-9,10-ethanoanthracen-9-yl)butan-2-yl)oxy)-3-cyano-N-(1,2,4-thiadiazol-5-yl)benzenesulfonamide]	–
–	~0.01	CNCCOCC(CCC12CCC(c3ccccc31)c1ccccc12)Oc1ccc(S(=O)(=O)Nc2ncns2)cc1C#N (centres unmarked) [10l, 3-cyano-4-((4-(9,10-dihydro-9,10-ethanoanthracen-9-yl)-1-(2-(methylamino)ethoxy)butan-2-yl)oxy)-N-(1,2,4-thiadiazol-5-yl)benzenesulfonamide]	Nav1.7/Nav1.5 selectivity (in words) (hNav1.7 channels): well maintained
maintained the activity of 10a	–	CN(Cc1ccc(C(F)(F)F)cc1)CC(CCC12CCC(c3ccccc31)c1ccccc12)Oc1ccc(S(=O)(=O)Nc2ncns2)cc1C#N (centres unmarked) [10g, 3-cyano-4-((4-(9,10-dihydro-9,10-ethanoanthracen-9-yl)-1-(methyl(4-(trifluoromethyl)benzyl)amino)butan-2-yl)oxy)-N-(1,2,4-thiadiazol-5-yl)benzenesulfonamide]	–
–	0.0125	N#Cc1cc(S(=O)(=O)Nc2ncns2)ccc1OC(CCC12CCC(c3ccccc31)c1ccccc12)COCCN1CCCCC1 (centres unmarked) [10p, 3-cyano-4-((4-(9,10-dihydro-9,10-ethanoanthracen-9-yl)-1-(2-(piperidin-1-yl)ethoxy)butan-2-yl)oxy)-N-(1,2,4-thiadiazol-5-yl)benzenesulfonamide]	Nav1.7/Nav1.5 selectivity (in words) (hNav1.7 channels): good selectivity
not as good as that of MPT	–	CCNCC(CC12CCC(c3ccccc31)c1ccccc12)Oc1ccc(S(=O)(=O)Nc2ncns2)cc1C#N (centres unmarked) [9b, 3-cyano-4-((1-(9,10-dihydro-9,10-ethanoanthracen-9-yl)-3-(ethylamino)propan-2-yl)oxy)-N-(1,2,4-thiadiazol-5-yl)benzenesulfonamide]	–
–	0.00298	CN1CC(OCC(CCC23CCC(c4ccccc42)c2ccccc23)Oc2ccc(S(=O)(=O)Nc3ncns3)cc2C#N)C1 (centres unmarked) [10m, 3-cyano-4-((4-(9,10-dihydro-9,10-ethanoanthracen-9-yl)-1-((1-methylazetidin-3-yl)oxy)butan-2-yl)oxy)-N-(1,2,4-thiadiazol-5-yl)benzenesulfonamide]	–
–	–	N#Cc1cc(S(=O)(=O)Nc2ncns2)ccc1OC(CCC12CCC(c3ccccc31)c1ccccc12)COCc1ccccc1 (centres unmarked) [10j, 4-((1-(benzyloxy)-4-(9,10-dihydro-9,10-ethanoanthracen-9-yl)butan-2-yl)oxy)-3-cyano-N-(1,2,4-thiadiazol-5-yl)benzenesulfonamide]	activity toward Nav1.7 relative to 10h (hNav1.7 channels): 10 times
–	0.0335	N#Cc1cc(S(=O)(=O)Nc2ncns2)ccc1OC(CCC12CCC(c3ccccc31)c1ccccc12)COCCN1CCOCC1 (centres unmarked) [10q, 3-cyano-4-((4-(9,10-dihydro-9,10-ethanoanthracen-9-yl)-1-(2-morpholinoethoxy)butan-2-yl)oxy)-N-(1,2,4-thiadiazol-5-yl)benzenesulfonamide]	Nav1.7/Nav1.5 selectivity (in words) (hNav1.7 channels): good selectivity
–	~0.01	CN(C)CCOCC(CCC12CCC(c3ccccc31)c1ccccc12)Oc1ccc(S(=O)(=O)Nc2ncns2)cc1C#N (centres unmarked) [10k, 3-cyano-4-((4-(9,10-dihydro-9,10-ethanoanthracen-9-yl)-1-(2-(dimethylamino)ethoxy)butan-2-yl)oxy)-N-(1,2,4-thiadiazol-5-yl)benzenesulfonamide]	Nav1.7/Nav1.5 selectivity (in words) (hNav1.7 channels): well maintained
–	0.00538	N#Cc1cc(S(=O)(=O)Nc2ncns2)ccc1OC(CCC12CCC(c3ccccc31)c1ccccc12)COCCN1CCC1 (centres unmarked) [10n, 4-((1-(2-(azetidin-1-yl)ethoxy)-4-(9,10-dihydro-9,10-ethanoanthracen-9-yl)butan-2-yl)oxy)-3-cyano-N-(1,2,4-thiadiazol-5-yl)benzenesulfonamide]	Nav1.7/Nav1.5 selectivity (in words) (hNav1.7 channels): good selectivity
weak	–	CCN(C)CC(CCC12CCC(c3ccccc31)c1ccccc12)Oc1ccc(S(=O)(=O)Nc2ncns2)cc1C#N (centres unmarked) [10b, 3-cyano-4-((4-(9,10-dihydro-9,10-ethanoanthracen-9-yl)-1-(ethyl(methyl)amino)butan-2-yl)oxy)-N-(1,2,4-thiadiazol-5-yl)benzenesulfonamide]	–
maintained the activity of 10a	–	CC(C)N(C)CC(CCC12CCC(c3ccccc31)c1ccccc12)Oc1ccc(S(=O)(=O)Nc2ncns2)cc1C#N (centres unmarked) [10c, 3-cyano-4-((4-(9,10-dihydro-9,10-ethanoanthracen-9-yl)-1-(isopropyl(methyl)amino)butan-2-yl)oxy)-N-(1,2,4-thiadiazol-5-yl)benzenesulfonamide]	–
–	–	Nc1[nH]ncc1-c1cc(Cl)ccc1Oc1cc(F)c(S(=O)(=O)Nc2cscn2)cc1Cl [PF-05089771, 4-[2-(5-Amino-1H-pyrazol-4-yl)-4-chlorophenoxy]-5-chloro-2-fluoro-N-1,3-thiazol-4-ylbenzenesulfonamide, reference compound]	effect on action potentials / firing frequency (in words) [1]: dose-dependently suppressed; effect on acetic acid-induced writhing (in words) [2]: dose-dependently decreased
not as good as that of MPT	–	CNCC(CC12CCC(c3ccccc31)c1ccccc12)Oc1ccc(S(=O)(=O)Nc2ncns2)cc1C#N (centres unmarked) [9a, 3-cyano-4-((1-(9,10-dihydro-9,10-ethanoanthracen-9-yl)-3-(methylamino)propan-2-yl)oxy)-N-(1,2,4-thiadiazol-5-yl)benzenesulfonamide]	–
–	0.00064 ± 0.0003	N#Cc1cc(S(=O)(=O)Nc2ncns2)ccc1OC(CCC12CCC(c3ccccc31)c1ccccc12)COCCN1CCCC1 (centres unmarked) [10o, 3-cyano-4-((4-(9,10-dihydro-9,10-ethanoanthracen-9-yl)-1-(2-(pyrrolidin-1-yl)ethoxy)butan-2-yl)oxy)-N-(1,2,4-thiadiazol-5-yl)benzenesulfonamide]	selectivity for Nav1.7 over Nav1.5 (hNav1.7 channels; from the Nav1.5 and Nav1.7 IC50): > 50 000 times; IC50 (hNav1.5 channels): 33.6 µM; reduction of sodium current amplitude ([3]; 10 nmol/L): 24% ± 6%; reduction of sodium current amplitude ([3]; 100 nmol/L): 40% ± 6%; effect on native sodium currents (in words) ([3]; mouse small-sized DRG neurons, 10 and 100 nmol/L): dose-dependently decreased the sodium currents; effect on action potentials / firing frequency (in words) [1]: dramatically suppressed depolarizing current-elicited neuronal discharge; also recorded: dose-dependently suppressed; effect on acetic acid-induced writhing (in words) [2]: dose-dependently decreased
–	–	CCOCC(CCC12CCC(c3ccccc31)c1ccccc12)Oc1ccc(S(=O)(=O)Nc2ncns2)cc1C#N (centres unmarked) [10i, 3-cyano-4-((4-(9,10-dihydro-9,10-ethanoanthracen-9-yl)-1-ethoxybutan-2-yl)oxy)-N-(1,2,4-thiadiazol-5-yl)benzenesulfonamide]	activity toward Nav1.7 relative to 10h (hNav1.7 channels): 10 times
not as good as that of MPT	–	CC(C)NCC(CC12CCC(c3ccccc31)c1ccccc12)Oc1ccc(S(=O)(=O)Nc2ncns2)cc1C#N (centres unmarked) [9c, 3-cyano-4-((1-(9,10-dihydro-9,10-ethanoanthracen-9-yl)-3-(isopropylamino)propan-2-yl)oxy)-N-(1,2,4-thiadiazol-5-yl)benzenesulfonamide]	–
